The values below come from ChEMBL document CHEMBL1155272, “Nucleoside-5'-monophosphates as prodrugs of adenosine A2A receptor agonists activated by ecto-5'-nucleotidase” (J Med Chem, 2009).

In this assay the target is T1, 5'-nucleotidase (Rattus norvegicus) (UniProt P21588).
T1 sequence (whole entry): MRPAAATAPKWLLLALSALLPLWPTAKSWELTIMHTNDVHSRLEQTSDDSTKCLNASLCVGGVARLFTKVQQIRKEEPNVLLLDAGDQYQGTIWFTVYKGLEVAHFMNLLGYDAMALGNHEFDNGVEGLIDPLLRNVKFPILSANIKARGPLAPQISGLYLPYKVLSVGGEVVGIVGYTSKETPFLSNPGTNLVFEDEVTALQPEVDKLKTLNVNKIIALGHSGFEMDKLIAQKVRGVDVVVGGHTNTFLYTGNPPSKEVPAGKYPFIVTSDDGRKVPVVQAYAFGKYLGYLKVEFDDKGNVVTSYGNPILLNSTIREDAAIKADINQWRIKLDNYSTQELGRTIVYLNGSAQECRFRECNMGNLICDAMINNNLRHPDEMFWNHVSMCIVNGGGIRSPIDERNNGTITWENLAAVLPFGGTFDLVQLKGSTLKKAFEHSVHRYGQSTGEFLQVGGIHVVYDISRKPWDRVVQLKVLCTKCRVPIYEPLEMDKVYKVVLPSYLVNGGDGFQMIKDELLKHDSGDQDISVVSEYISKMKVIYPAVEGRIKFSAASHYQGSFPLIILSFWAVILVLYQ
In words: Activity at rat recombinant ecto-5'-nucleotidase expressed in baculovirus-infected insect Sf9 cells co-transfected with soluble glutathione-S-transferase assessed as compound dephosphorylation by capillary electrophoresis relative to AMP. On the set-up: concentration or dose not given beside the values. In short, it runs like this: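 Purified GST-rat ecto-5'-NT fusion protein (baculovirus/insect cells, glutathione-agarose purified). 500 μM nucleoside monophosphate in 10 mM Hepes pH 7.4, 2 mM MgCl2, 1 mM CaCl2; 37 °C, 20 min; stopped at 99 °C for 5 min. Nucleoside product quantified by capillary electrophoresis (borate pH 9.1, UV 232 nm). Dephosphorylation expressed relative to AMP (100%). Two experiments, triplicate injections.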

With `Nc1nc(SCCC2OCCO2)nc2c1ncn2[C@@H]1O[C@H](COP(=O)(O)O)[C@@H](O)[C@H]1O`, the Activity was determined as 104%.
As for `Nc1nc(SC2CCCC2)nc2c1ncn2[C@@H]1O[C@H](COP(=O)(O)O)[C@@H](O)[C@H]1O`, the figure is 71%.
For the compound `C=CCSc1nc(N)c2ncn([C@@H]3O[C@H](COP(=O)(O)O)[C@@H](O)[C@H]3O)c2n1`, the Activity was 0%.
Consider `Nc1nc(SC2CCCCC2)nc2c1ncn2[C@@H]1O[C@H](COP(=O)(O)O)[C@@H](O)[C@H]1O`, for which the Activity worked out at 28%.
Next, `Nc1nc(SCCC2CCCCC2)nc2c1ncn2[C@@H]1O[C@H](COP(=O)(O)O)[C@@H](O)[C@H]1O`: 96%.
Turning to `Nc1nc(SCc2ccccc2)nc2c1ncn2[C@@H]1O[C@H](COP(=O)(O)O)[C@@H](O)[C@H]1O`, the Activity came to 0%.
With `Nc1nc(SCC2CCCCC2)nc2c1ncn2[C@@H]1O[C@H](COP(=O)(O)O)[C@@H](O)[C@H]1O`, the Activity was found to be 71%.
Next, `CCCCCCSc1nc(N)c2ncn([C@@H]3O[C@H](COP(=O)(O)O)[C@@H](O)[C@H]3O)c2n1`: 84%; `CCCSc1nc(N)c2ncn([C@@H]3O[C@H](COP(=O)(O)O)[C@@H](O)[C@H]3O)c2n1`: 47%; `Nc1nc(SCCC2COCCO2)nc2c1ncn2[C@@H]1O[C@H](COP(=O)(O)O)[C@@H](O)[C@H]1O` (some centres not stated): 67%.
For the compound `C#CCSc1nc(N)c2ncn([C@@H]3O[C@H](COP(=O)(O)O)[C@@H](O)[C@H]3O)c2n1`, the Activity amounted to 0%.
Next, `Nc1nc(SCCc2ccccc2)nc2c1ncn2[C@@H]1O[C@H](COP(=O)(O)O)[C@@H](O)[C@H]1O`: 0%.
